Measurements taken from ChEMBL document CHEMBL3621107, “Ring fusion strategy for synthesis and lead optimization of sulfur-substituted anthra[1,2-c][1,2,5]thiadiazole-6,11-dione derivatives as promising scaffold of antitumor agents” (Eur J Med Chem, 2015).
pIC50: −log10 of the molar value.

Columns and labels:
LOX IMVI = assay: Cytotoxicity against human LOXIMVI cells assessed as cell growth at 10 uM after 48 hrs by SRB assay relative to control; format: functional; conditions: read-out: Activity
In short: (§1)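 First-stage NCI-60 screen by the NCI Developmental Therapeutics Program. Each compound was tested once at a single concentration of 10 μM against the 60-cell-line panel. Growth percentage was reported for each cell line.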

SF-539 = assay: Cytotoxicity against human SF539 cells assessed as cell growth at 10 uM after 48 hrs by SRB assay relative to control; format: functional; conditions: SF-539, 48 h, read-out: Activity
In short: (§2)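 First-stage NCI DTP one-dose screen against the 60 human tumour cell line panel. Compounds were tested at a single 10 μM level, and results are given as growth percentage.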

HOP-92 = assay: Cytotoxicity against human HOP92 cells assessed as cell growth at 10 uM after 48 hrs by SRB assay relative to control; format: functional; conditions: HOP-92, 48 h, read-out: Activity; in short: as §1
[1] = Cytotoxicity against human Hs578T cells assessed as cell growth at 10 uM after 48 hrs by SRB assay relative to control; format: functional; conditions: Hs-578T, read-out: Activity; in short: as §1
SNB-75 = assay: Cytotoxicity against human SNB75 cells assessed as cell growth at 10 uM after 48 hrs by SRB assay relative to control; format: functional; conditions: SNB-75, 48 h, read-out: Activity
In short: (§3)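 NCI-60 one-dose screen run by NCI DTP: each cell line exposed to a single 10 µM dose, and percentage growth recorded against untreated growth.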

SR = assay: Cytotoxicity against human SR cells assessed as cell growth at 10 uM after 48 hrs by SRB assay relative to control; format: functional; conditions: read-out: Activity; in short: as §3
SK-MEL-5 = assay: Cytotoxicity against human SK-MEL-5 cells assessed as cell growth at 10 uM after 48 hrs by SRB assay relative to control; format: functional; conditions: SK-MEL-5, 48 h, read-out: Activity; in short: as §2
COLO 205 = assay: Cytotoxicity against human COLO205 cells assessed as cell growth at 10 uM after 48 hrs by SRB assay relative to control; format: functional; conditions: COLO 205, 48 h, read-out: Activity; in short: as §1
MCF7 = assay: Cytotoxicity against human MCF7 cells assessed as cell growth at 10 uM after 48 hrs by SRB assay relative to control; format: functional; conditions: MCF7, 48 h, read-out: Activity; in short: as §1
UO-31 = assay: Cytotoxicity against human UO31 cells assessed as cell growth at 10 uM after 48 hrs by SRB assay relative to control; format: functional; conditions: UO-31, 48 h, read-out: Activity; in short: as §3
MOLT-4 = assay: Cytotoxicity against human MOLT4 cells assessed as cell growth at 10 uM after 48 hrs by SRB assay relative to control; format: functional; conditions: MOLT-4, 48 h, read-out: Activity; in short: as §2
IGROV-1 = assay: Cytotoxicity against human IGROV1 cells assessed as cell growth at 10 uM after 48 hrs by SRB assay relative to control; format: functional; conditions: IGROV-1, 48 h, read-out: Activity; in short: as §1
[2] = Cytotoxicity against human EKVX cells assessed as cell growth at 10 uM after 48 hrs by SRB assay relative to control; format: functional; conditions: read-out: Activity; in short: as §1
UACC-62 = assay: Cytotoxicity against human UACC62 cells assessed as cell growth at 10 uM after 48 hrs by SRB assay relative to control; format: functional; conditions: UACC-62, 48 h, read-out: Activity; in short: as §3
MDA-MB-468 = assay: Cytotoxicity against human MDA-MB-468 cells assessed as cell growth at 10 uM after 48 hrs by SRB assay relative to control; format: functional; conditions: MDA-MB-468, 48 h, read-out: Activity; in short: as §2
NCI-H460 = assay: Cytotoxicity against human NCI-H460 cells assessed as cell growth at 10 uM after 48 hrs by SRB assay relative to control; format: functional; conditions: NCI-H460, 48 h, read-out: Activity; in short: as §2
UACC-257 = assay: Cytotoxicity against human UACC257 cells assessed as cell growth at 10 uM after 48 hrs by SRB assay relative to control; format: functional; conditions: UACC-257, 48 h, read-out: Activity; in short: as §3
PC-3 = assay: Cytotoxicity against human PC3 cells after 48 hrs by SRB assay; format: functional, cell-based; conditions: PC-3, 48 h
In short: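 Second-stage NCI-60 panel run by the NCI Developmental Therapeutics Program, covering nine tumour subpanels. Five concentrations were tested: 0.01, 0.1, 1, 10 and 100 μM. Percentage growth at each level was plotted against log10 drug concentration. GI50, TGI and LC50 were read from these dose-response curves. Subpanel MID values were divided into the full-panel MID to give selectivity ratios.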

DU-145 = assay: Cytotoxicity against human DU145 cells assessed as cell growth at 10 uM after 48 hrs by SRB assay relative to control; format: functional; conditions: DU-145, 48 h, read-out: Activity; in short: as §1
NCI-H23 = assay: Cytotoxicity against human NCI-H23 cells assessed as cell growth at 10 uM after 48 hrs by SRB assay relative to control; format: functional; conditions: NCI-H23, 48 h, read-out: Activity; in short: as §2
HCC 2998 = assay: Cytotoxicity against human HCC2998 cells assessed as cell growth at 10 uM after 48 hrs by SRB assay relative to control; format: functional; conditions: HCC 2998, 48 h, read-out: Activity; in short: as §1
BT-549 = assay: Cytotoxicity against human BT549 cells assessed as cell growth at 10 uM after 48 hrs by SRB assay relative to control; format: functional; conditions: BT-549, 48 h, read-out: Activity; in short: as §1
NCI-H522 = assay: Cytotoxicity against human NCI-H522 cells assessed as cell growth at 10 uM after 48 hrs by SRB assay relative to control; format: functional; conditions: NCI-H522, 48 h, read-out: Activity; in short: as §2
TK-10 = assay: Cytotoxicity against human TK10 cells assessed as cell growth at 10 uM after 48 hrs by SRB assay relative to control; format: functional; conditions: TK-10, 48 h, read-out: Activity; in short: as §3
Malme-3M = assay: Cytotoxicity against human MALME-3M cells assessed as cell growth at 10 uM after 48 hrs by SRB assay relative to control; format: functional; conditions: read-out: Activity; in short: as §1
T47D = assay: Cytotoxicity against human T47D cells assessed as cell growth at 10 uM after 48 hrs by SRB assay relative to control; format: functional; conditions: read-out: Activity; in short: as §3
HCT-116 = assay: Cytotoxicity against human HCT116 cells assessed as cell growth at 10 uM after 48 hrs by SRB assay relative to control; format: functional; conditions: HCT-116, 48 h, read-out: Activity; in short: as §1
CAKI-1 = assay: Cytotoxicity against human Caki1 cells assessed as cell growth at 10 uM after 48 hrs by SRB assay relative to control; format: functional; conditions: CAKI-1, 48 h, read-out: Activity; in short: as §1

| SMILES | growth at 10 µM (LOX IMVI) [%] | growth at 10 µM (SF-539) [%] | growth at 10 µM (SNB-75) [%] | growth at 10 µM (SK-MEL-5) [%] | growth at 10 µM (COLO 205) [%] | growth at 10 µM (MCF7) [%] | growth at 10 µM (UO-31) [%] | growth at 10 µM (IGROV-1) [%] | growth at 10 µM [2] [%] | growth at 10 µM (UACC-62) [%] | growth at 10 µM (MDA-MB-468) [%] | growth at 10 µM (UACC-257) [%] | pIC50 (PC-3) | growth at 10 µM (NCI-H23) [%] | growth at 10 µM (HCC 2998) [%] | growth at 10 µM (BT-549) [%] | growth at 10 µM (NCI-H522) [%] | growth at 10 µM (TK-10) [%] | growth at 10 µM (Malme-3M) [%] | growth at 10 µM (T47D) [%] | also measured |
| --- | --- | --- | --- | --- | --- | --- | --- | --- | --- | --- | --- | --- | --- | --- | --- | --- | --- | --- | --- | --- | --- |
| Cc1ccc(Sc2cc3c(c4nsnc24)C(=O)c2ccccc2C3=O)c(C)c1 | 90.4 | 100 | 76 | 110 | 107 | 79.8 | 65.7 | 95 | 109 | 94.5 | 100 | 122 | < 4.82 | 89.4 | 121 | 94.5 | 96.8 | 127 | 108 | 75.4 | growth at 10 µM (HOP-92): 97.8%; growth at 10 µM [1]: 99.1%; growth at 10 µM (SR): 70.3%; growth at 10 µM (MOLT-4): 91%; growth at 10 µM (NCI-H460): 102%; growth at 10 µM (DU-145): 110%; growth at 10 µM (HCT-116): 94.5% |
| COc1cccc(Sc2cc3c(c4nsnc24)C(=O)c2ccccc2C3=O)c1 | 71 | 107 | 81.8 | 100 | 110 | 72.8 | 75.5 | 99.9 | 105 | 87.7 | 93.5 | 104 | < 4.82 | 76.4 | 105 | 94.9 | 82.4 | 131 | 113 | 69.1 | growth at 10 µM (HOP-92): 101%; growth at 10 µM [1]: 93.8%; growth at 10 µM (SR): 36.1%; growth at 10 µM (MOLT-4): 35.8%; growth at 10 µM (NCI-H460): 100%; growth at 10 µM (DU-145): 98.9%; growth at 10 µM (HCT-116): 85.7% |
| CCOc1cccc(Sc2cc3c(c4nsnc24)C(=O)c2ccccc2C3=O)c1 | 84.1 | 93.7 | 77.2 | 107 | 106 | 78.8 | 76.7 | 94.7 | 102 | 109 | 108 | 126 | < 4.82 | 94.1 | 105 | 104 | 98.2 | 125 | 109 | 86.5 | growth at 10 µM (CAKI-1): 84.2%; growth at 10 µM (HCT-116): 101% |
